Measured values: ChEMBL document CHEMBL1177774, “2-Aryl-4,5,6,7-tetrahydro-1,3-benzothiazol-7-ols as a class of antitumor agents selectively active in securin(-/-) cells” (Bioorg Med Chem Lett, 2010)

Columns and labels:
Type in all cases: functional, cell-based
HCT-116 [1] = test: Cytotoxicity against human HCT116 cells after 2 days by sulforhodamine B assay; conditions: HCT-116, 48 h
Procedure, shortened: (§1)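 Cells kept in RPMI 1640 with 10% fetal bovine serum and 50 µg/ml gentamicin, 37 °C, humidified, 5% CO2. Plated in 96-well plates; compound dilutions added next day (final 2 nM to 200 µM), then 2 days culture before survival read-out. 10 concentrations, in triplicate (some in duplicate); repeat values agreed on average within 40%.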

HCT-116 [2] = test: Cytotoxicity against human HCT116-D8 securin -/- cells after 2 days by sulforhodamine B assay; conditions: HCT-116, 48 h; procedure, shortened: as §1
[3] = Cytotoxicity against human HCT116-F3 securin -/- cells after 2 days by sulforhodamine B assay; conditions: 48 h; procedure, shortened: as §1
MCF-10A = test: Cytotoxicity against human MCF10A cells after 2 days by sulforhodamine B assay; conditions: 48 h; procedure, shortened: as §1
MCF7 = test: Cytotoxicity against human MCF7 cells after 2 days by sulforhodamine B assay; conditions: MCF7, 48 h; procedure, shortened: as §1
MDA-MB-361 = test: Cytotoxicity against human MDA-MB-361 cells after 2 days by sulforhodamine B assay; conditions: MDA-MB-361, 48 h; procedure, shortened: as §1

## OC1CNCc2nc(-c3ccc(N4CCCC4)cc3)sc21 (stereo unspecified)
HCT-116 [1]
  IC50: 25000 nM
HCT-116 [2]
  IC50: 730 nM
[3]
  IC50: 1070 nM
MCF-10A
  IC50: 27800 nM
MCF7
  IC50: 1530 nM
MDA-MB-361
  IC50: 140 nM

## CN(C)c1ccc(-c2nc3c(s2)C(O)CNC3)c(CO)c1 (stereo unspecified)
HCT-116 [1]
  IC50: > 100000 nM
HCT-116 [2]
  IC50: 100 nM
[3]
  IC50: 100 nM
MCF-10A
  IC50: 70000 nM
MCF7
  IC50: 31 nM
MDA-MB-361
  IC50: 22 nM

## CN(C)c1ccc(-c2nc3c(s2)C(O)CCC3)cc1 (stereo unspecified)
HCT-116 [1]
  IC50: > 150000 nM
HCT-116 [2]
  IC50: 1500 nM
[3]
  IC50: 3000 nM
MCF-10A
  IC50: > 150000 nM
MCF7
  IC50: 1170 nM
MDA-MB-361
  IC50: 830 nM

## CN(C)c1ccc(-c2nc3c(s2)[C@H](O)CCC3)cc1
HCT-116 [1]
  IC50: 114000 nM
HCT-116 [2]
  IC50: 850 nM
[3]
  IC50: 1430 nM
MCF-10A
  IC50: > 100000 nM
MCF7
  IC50: 1450 nM
MDA-MB-361
  IC50: 200 nM

## CN(C)c1ccc(-c2nc3c(s2)[C@@H](O)CCC3)cc1
HCT-116 [1]
  IC50: > 100000 nM
HCT-116 [2]
  IC50: 20000 nM
[3]
  IC50: 46000 nM
MCF-10A
  IC50: > 100000 nM
MCF7
  IC50: 3300 nM

## Cc1cc(N(C)C)ccc1-c1nc2c(s1)[C@H](O)CCC2
HCT-116 [1]
  IC50: > 100000 nM
HCT-116 [2]
  IC50: 270 nM
[3]
  IC50: 230 nM
MCF-10A
  IC50: > 100000 nM
MCF7
  IC50: 730 nM
MDA-MB-361
  IC50: 83 nM

## OCc1cc(N2CCCC2)ccc1-c1nc2c(s1)C(O)CNC2 (stereo unspecified)
HCT-116 [1]
  IC50: > 100000 nM
HCT-116 [2]
  IC50: 70 nM
[3]
  IC50: 60 nM
MCF-10A
  IC50: > 100000 nM
MCF7
  IC50: 13 nM
MDA-MB-361
  IC50: 20 nM

## OC1CCCc2nc(-c3ccc(N4CCCC4)cc3)sc21 (stereo unspecified)
HCT-116 [1]
  IC50: > 100000 nM
HCT-116 [2]
  IC50: 1530 nM
[3]
  IC50: 2800 nM
MCF-10A
  IC50: > 100000 nM
MCF7
  IC50: 8700 nM
MDA-MB-361
  IC50: 200 nM

## CN(C)c1ccc(-c2nc3c(s2)C(O)CCC3)c(CO)c1 (stereo unspecified)
HCT-116 [1]
  IC50: 78000 nM
HCT-116 [2]
  IC50: 60 nM
[3]
  IC50: 60 nM
MCF-10A
  IC50: > 100000 nM
MCF7
  IC50: 360 nM
MDA-MB-361
  IC50: 420 nM

## OCc1cc(N2CCCC2)ccc1-c1nc2c(s1)C(O)CCC2 (stereo unspecified)
HCT-116 [1]
  IC50: 21000 nM
HCT-116 [2]
  IC50: 42 nM
[3]
  IC50: 44 nM
MCF-10A
  IC50: 17000 nM
MCF7
  IC50: 56 nM
MDA-MB-361
  IC50: 32 nM

## CN(C)c1ccc(-c2nc3c(s2)C(O)CNC3)cc1 (stereo unspecified)
HCT-116 [1]
  IC50: 121000 nM
HCT-116 [2]
  IC50: 1330 nM
[3]
  IC50: 1630 nM
MCF-10A
  IC50: 70200 nM
MCF7
  IC50: 1600 nM
MDA-MB-361
  IC50: 170 nM

## Cc1cc(N(C)C)ccc1-c1nc2c(s1)[C@@H](O)CCC2
HCT-116 [1]
  IC50: 127000 nM
HCT-116 [2]
  IC50: 560 nM
[3]
  IC50: 1160 nM
MCF-10A
  IC50: > 100000 nM
MCF7
  IC50: 2150 nM
MDA-MB-361
  IC50: 160 nM
